The test system of test [1] is Rattus norvegicus. Put plainly: Efficiency of chelation measured as net iron excretion/total iron-binding capacity of 300 umol/kg compound administered po in rats. The format is functional. The essentials:
(§1)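 Bile duct-cannulated male Sprague-Dawley rats (~450 g), anesthetized with sodium pentobarbital 55 mg/kg ip. Chelator given po or sc in 40% Cremophor RH-40/water. Bile collected every 3 h for 24 h, urine at 24 h; iron by flame AA. Net excretion is treated minus control. Theoretical output assumes 1:1 or 2:1 ligand/iron by denticity. n = 4; mean ± SEM.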

For test [2], the system named is Monkey. Put plainly: Efficiency of chelation measured as net iron excretion/total iron-binding capacity of 300 umol/kg compound administered sc in monkeys. It counts as functional, Cercopithecidae. The essentials:
(§2)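 Cebus apella monkeys iron-overloaded with iv iron dextran (~500 mg Fe/kg), rested ≥60 days. Dosed sc as aqueous suspension or sodium salt solution (DFO in sterile H2O, 1 mL/kg). Feces and urine collected at 24 h intervals from 4 days pre-dose to 5 days post-dose; iron by flame AA. Efficiency is 2-day post-dose iron minus 4-day baseline mean, divided by theoretical output. n = 4; mean ± SEM.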

The test system of test [3] is Monkey. Put plainly: Efficiency of chelation measured as net iron excretion/total iron-binding capacity of 150 umol/kg compound administered sc in monkeys. It counts as functional, Cercopithecidae. The essentials: as §2
Test [4] concerns Rattus norvegicus. Put plainly: Efficiency of chelation measured as net iron excretion/total iron-binding capacity of 300 umol/kg compound administered sc in rats. The format is functional. In a few lines: as §1
Test [5] deals with Monkey. Put plainly: Efficiency of chelation measured as net iron excretion/total iron-binding capacity of 300 umol/kg compound administered po in monkeys. It counts as functional, Cercopithecidae.
The subject of test [6] is Rattus norvegicus. Put plainly: Efficiency of chelation measured as net iron excretion/total iron-binding capacity of 150 umol/kg compound administered po in rats. It counts as functional. In a few lines: as §1
Test [7] has as its system Monkey. Put plainly: Efficiency of chelation measured as net iron excretion/total iron-binding capacity of 150 umol/kg compound administered sc in monkey. The format is functional, Cercopithecidae. In a few lines:
as §2

The subject of test [8] is Rattus norvegicus. Put plainly: Efficiency of chelation measured as net iron excretion/total iron-binding capacity of 150 umol/kg compound administered sc in rats. The format is functional. The essentials: as §1
Test [9] deals with Monkey. Put plainly: Efficiency of chelation measured as net iron excretion/total iron-binding capacity of 75 umol/kg compound administered sc in monkey. The format is functional, Cercopithecidae. In a few lines: as §2
Test [10] relates to Monkey. Put plainly: Efficiency of chelation measured as net iron excretion/total iron-binding capacity of 150 umol/kg compound administered po in monkey. The format is functional, Cercopithecidae.

Each structure is given as a SMILES string.

Consider `O=C(O)[C@H]1CSC(c2ccc(O)cc2O)=N1`, for which the Efficiency in test [1] is reported as 2.9%; in test [2], 5.3%; in test [3], 5.6%; in [4], 2.1%; in [5], 5.3%.

`O=C(O)[C@H]1CSC(c2cc(CCCOCCCOCCCc3cc(C4=N[C@@H](C(=O)O)CS4)c(O)cc3O)c(O)cc2O)=N1`: the Efficiency in test [6] is on record as 0.9%; in test [7], 2.1%; in test [8], 6.5%; in test [9], 3.2%.

On to `CC(=O)N(O)CCCCCNC(=O)CCC(=O)N(O)CCCCCNC(=O)CCC(=O)N(O)CCCCCN` [DEFEROXAMINE], for which the Efficiency in [6] came to 1.1%; in [7], 5.5%; in [10] it was 0.1%; in test [8] it was 2.8%.
